Series [1] is described as follows: Cytotoxicity against human HEK293T cells assessed as decrease in cell viability after 72 hrs by CellTiter-Glo reagent based luminescence assay. On the set-up: species or system HEK-293T. The essentials: (§1)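 Compounds prespotted as a 1:3 dilution series, top 40 μM. Cells seeded at 375 cells/well for HEK293T and 700 cells/well for HepG2, then incubated 72 h at 37 °C, 5% CO2. Viability read as CellTiter-Glo luminescence, normalized to DMSO- and puromycin-treated wells. CC50 obtained from a four-parameter nonlinear regression fit.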

The subject of series [2] is Cryptosporidium parvum. In words: Antiparasitic activity against Cryptosporidium parvum SPL infected in human HCT8 cells incubated for 48 hrs by FITC/DAPI staining based fluorescence assay. The settings on record: HCT-8, 48 h. The series is classed as functional, organism-based. Put shortly:
(§2)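 HCT-8 cells seeded at 2750 cells/well and dosed 24 h later with pure compounds (11-point 1:3 serial dilution, final top 25 μM), then infected with excysted oocysts at 3125 oocysts/well. Incubated 48 h at 37 °C, 5% CO2, then fixed in 4% paraformaldehyde. Parasites stained with FITC-Vicia villosa lectin and host nuclei with DAPI, imaged at 10×. Parasite spot counts and host nuclei counts taken relative to DMSO-treated wells.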

Series [3] relates to Cryptosporidium parvum. In words: Antiparasitic activity against Cryptosporidium parvum BGF infected in human HCT8 cells incubated for 48 hrs by FITC/DAPI staining based fluorescence assay. The series is classed as functional, organism-based. The settings on record: HCT-8, 48 h. Put shortly: as §2
The subject of series [4] is HCT-8. In words: Cytotoxicity against human HCT8 cells. The series is classed as cell-based. The essentials: as §2
The nature of series [5]: Cytotoxicity against human HepG2 cells assessed as decrease in cell viability after 72 hrs by CellTiter-Glo reagent based luminescence assay. Put shortly: as §1
(ATP-based viability assays read luminescence as a measure of living cells.)

With `C/C=C(\C)C(=O)O[C@H]1[C@H](O)[C@@H](C(=O)OC)O[C@@H]2C[C@H]3O[C@@H](n4cnc5c(N)ncnc54)[C@H](O)[C@H]3O[C@]21O`, the CC50 at 72 h in series [1] and in series [5] was more than 40 µM each time. In addition, the half-maximal effective concentration (EC50) (commonly the concentration giving half of the maximal effect) in series [2] is 2700 nM; in series [3], 2800 nM; in series [4], more than 25 µM.

Take `COC(=O)[C@H]1O[C@@H]2C[C@H]3O[C@@H](n4cnc5c(N)ncnc54)[C@H](OC)[C@H]3O[C@@]2(O)[C@H](O)[C@@H]1O`: the cytotoxic concentration (CC50) at 72 h in series [1] and in series [5] was more than 40 µM each time. Further, the EC50 is more than 25000 nM in series [2], more than 25000 nM in series [3] and more than 25 µM in series [4].

As for `C/C=C(\CO)C(=O)O[C@H]1[C@H](O)[C@@H](C(=O)OC)O[C@@H]2C[C@H]3O[C@@H](n4cnc5c(N)ncnc54)[C@H](OC)[C@H]3O[C@]21O`, the CC50 at 72 h in series [1] and in series [5] was more than 40 µM throughout. The EC50 in series [2] is 16000 nM; in series [3] it was 21000 nM; in series [4], more than 25 µM.

As for `COC(=O)[C@H]1O[C@@H]2C[C@H]3O[C@@H](n4cnc5c(N)ncnc54)[C@H](OC)[C@H]3O[C@@]2(O)[C@@H](O)[C@@H]1O`, the 50% cytotoxic concentration (CC50) at 72 h in series [1] and in series [5] was more than 40 µM each time. The figures for the EC50 in series [2], in series [3] and in series [4] were 11000 nM, 8800 nM and more than 25 µM, respectively.

Turning to `COC(=O)[C@H]1O[C@@H]2C[C@H]3O[C@@H](n4cnc5c(N)ncnc54)[C@H](O)[C@H]3O[C@@]2(O)[C@@H](O)[C@@H]1O`, the CC50 at 72 h in series [1] and in series [5] was more than 40 µM each time. In addition, the EC50 in series [2] was 24000 nM; in series [3] it was 18000 nM; in series [4], more than 25 µM.

On to `C/C=C(\CO)C(=O)O[C@@H]1[C@@H](C(=O)OC)O[C@@H]2C[C@H]3O[C@@H](n4cnc5c(N)ncnc54)[C@H](OC)[C@H]3O[C@@]2(O)[C@@H]1O`, for which the figures for the 50% cytotoxic concentration (CC50) at 72 h in series [1] and in series [5] were more than 40 µM and 24 µM, respectively. The results for the concentration giving a half-maximal response (EC50) in series [2], in series [3] and in series [4] were 170 nM, 150 nM and 0.14 to 0.18 µM, respectively.

In the case of `O=c1[nH]c(=O)n([C@H]2C[C@H](O)[C@@H](CO)O2)cc1F` [FLOXURIDINE], the figures for the CC50 at 72 h in series [1] and in series [5] were 0.0084 µM and 0.0076 µM, respectively. Moreover, the concentration giving a half-maximal response (EC50) in series [2] was 5 nM; in series [3] it was 9.6 nM; in series [4], 0.015 to 0.038 µM.

On to `CC(=O)Oc1ccccc1C(=O)Nc1ncc([N+](=O)[O-])s1` [NITAZOXANIDE], for which the CC50 at 72 h in series [1] and in series [5] was more than 40 µM in each case. Also, the EC50 was 2300 nM in series [2], 2900 nM in series [3] and more than 25 µM in series [4].

Consider `COc1ccc(C[C@H](N)C(=O)N[C@H]2[C@@H](O)[C@H](n3cnc4c(N(C)C)ncnc43)O[C@@H]2CO)cc1` [PUROMYCIN], for which the figures for the CC50 at 72 h in series [1] and in series [5] were 0.42 µM and 0.83 µM, respectively. Further, the figures for the EC50 in series [2], in series [3] and in series [4] were 600 nM, 550 nM and 6.1 to 7 µM, respectively.
